ChEMBL document CHEMBL1123277, “Reactive 5'-substituted thymidine derivatives as potential inhibitors of nucleotide biosynthesis” (J Med Chem, 1986)

Legend:
L1210 [1] = experiment: Compound was tested for the cytotoxic concentration that produces 50% inhibition of L1210 cells.; type: functional, cell-based; conditions: Mus musculus, read-out: I50
HEp-2 = experiment: Compound was tested for the cytotoxic concentration that produces 50% inhibition of cloning of H.Ep.-2 cells; type: functional, cell-based; conditions: Homo sapiens, read-out: I50
[2] = Half-life is estimated by TLC; type: ADME
How it was run: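 Reactivity toward thiol was measured at pH 7. A 0.25–0.5% solution of compound in MeOH was mixed 1:1 with 1% mercaptoethanol in pH 7 buffer. Loss of alkylating activity was followed by TLC with 4-(4-nitrobenzyl)pyridine spray, and the half-life was estimated from this.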

L1210 [3] = experiment: Compound was tested for the cytotoxic concentration that produces 50% inhibition of L1210 cells; type: functional, cell-based; conditions: Mus musculus, read-out: I50
P388 = experiment: Compound was tested in vivo in […] murine leukemia cells in mice at dose of 200 mg/kg; type: functional; conditions: Mus musculus

Cc1cn(C2CC(O)C(CN(C)C(=O)CCl)O2)c(=O)[nH]c1=O (stereo not given)
IC50 (L1210 [1]): > 120 µM

Cc1cn(C2CC(O)C(CNC(=O)CCl)O2)c(=O)[nH]c1=O (stereo not given)
IC50 (HEp-2): 25 µM | half-life [2]: 3 h | IC50 (L1210 [3]): 130 µM | ILS at 200 mg/kg (P388): 9%
